According to ChEMBL document CHEMBL4689842, “EUbOPEN Chemogenomics Library wave 1” (2021):
Where “and” joins values, the source holds several entries; their conditions need not be identical. Equal entries are not always repeated.

System: Fibroblast
Assay: Multiplex assay against human fibroblast
Format: toxicity, cell-based
Procedure, shortened: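 Cells were classed with CellPathfinder machine-learning gating, first as Hoechst high-intensity objects or normal cells, then (normal cells) as healthy, pyknosed or fragmented nuclei, and finally (pyknosed cells) as mitotic or apoptotic. Staining of live cells at seeding used Hoechst33342, BioTracker Green Microtubule Cytoskeleton Dye, MitoTracker Red and Annexin V Alexa Fluor 680, with imaging on a CQ1 microscope at 37°C and 5% CO2 after compound addition. Tubulin, mitochondrial-mass and membrane-permeability phenotypes are per cents of healthy-nucleus cells.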

[1] = 12 h, 1 µM, compound concentration 1 uM, replicate 1
[2] = 12 h, 1 µM, compound concentration 1 uM, replicate 2
[3] = 12 h, 10 µM, compound concentration 10 uM, replicate 1
[4] = 12 h, 10 µM, compound concentration 10 uM, replicate 2
[5] = 24 h, 1 µM, compound concentration 1 uM, replicate 1
[6] = 24 h, 1 µM, compound concentration 1 uM, replicate 2
[7] = 24 h, 10 µM, compound concentration 10 uM, replicate 1
[8] = 24 h, 10 µM, compound concentration 10 uM, replicate 2
[9] = 48 h, 1 µM, compound concentration 1 uM, replicate 1
[10] = 48 h, 1 µM, compound concentration 1 uM, replicate 2
[11] = 48 h, 10 µM, compound concentration 10 uM, replicate 1
[12] = 48 h, 10 µM, compound concentration 10 uM, replicate 2

## O=C(c1cc2c(cc1F)OC(c1ccc(F)cc1)(c1ccc(Cl)cc1Cl)O2)N1CCOCC1 (stereo not drawn)
[1]
  Population Apoptotic (%): 51%
  Population Fragmented Nuclei (%): 18%
  Population Healthy Nuclei (%): 47%
  Population Hoechst High Intensity Objects (%): 13%
  Population Membrane Permeable-Phenotype (%): 19%
  Population Mitochondria Different-Phenotype (%): 6%
  Population Mitotic Cells (%): 48%
  Population Normal (%): 86%
  Population Pyknosed Nuclei (%): 34%
  Population Tubulin-Different-Phenotype (%): 56%
  Total Cell Count: 112
[2]
  Population Apoptotic (%): 50%
  Population Healthy Nuclei (%): 68%
  Population Hoechst High Intensity Objects (%): 7%
  Population Membrane Permeable-Phenotype (%): 9%
  Population Mitochondria Different-Phenotype (%): 12%
  Population Mitotic Cells (%): 50%
  Population Normal (%): 92%
  Population Pyknosed Nuclei (%): 12%
  Population Tubulin-Different-Phenotype (%): 15%
  Total Cell Count: 78
[3]
  Population Apoptotic (%): 71%
  Population Fragmented Nuclei (%): 31%
  Population Healthy Nuclei (%): 29%
  Population Hoechst High Intensity Objects (%): 12%
  Population Membrane Permeable-Phenotype (%): 4%
  Population Mitochondria Different-Phenotype (%): 43%
  Population Mitotic Cells (%): 28%
  Population Normal (%): 87%
  Population Pyknosed Nuclei (%): 38%
  Population Tubulin-Different-Phenotype (%): 17%
  Total Cell Count: 176
[4]
  Population Fragmented Nuclei (%): 10%
  Population Healthy Nuclei (%): 78%
  Population Hoechst High Intensity Objects (%): 4%
  Population Membrane Permeable-Phenotype (%): 47%
  Population Mitochondria Different-Phenotype (%): 96%
  Population Normal (%): 95%
  Population Pyknosed Nuclei (%): 10%
  Population Tubulin-Different-Phenotype (%): 100%
  Total Cell Count: 52
[5]
  Population Apoptotic (%): 26%
  Population Fragmented Nuclei (%): 17%
  Population Healthy Nuclei (%): 61%
  Population Hoechst High Intensity Objects (%): 18%
  Population Membrane Permeable-Phenotype (%): 18%
  Population Mitochondria Different-Phenotype (%): 12%
  Population Mitotic Cells (%): 73%
  Population Normal (%): 81%
  Population Pyknosed Nuclei (%): 21%
  Population Tubulin-Different-Phenotype (%): 50%
  Total Cell Count: 108
[6]
  Population Apoptotic (%): 33%
  Population Fragmented Nuclei (%): 5%
  Population Healthy Nuclei (%): 88%
  Population Hoechst High Intensity Objects (%): 10%
  Population Membrane Permeable-Phenotype (%): 10%
  Population Mitochondria Different-Phenotype (%): 15%
  Population Mitotic Cells (%): 66%
  Population Normal (%): 89%
  Population Pyknosed Nuclei (%): 5%
  Population Tubulin-Different-Phenotype (%): 21%
  Total Cell Count: 85
[7]
  Population Apoptotic (%): 67%
  Population Fragmented Nuclei (%): 32%
  Population Healthy Nuclei (%): 32%
  Population Hoechst High Intensity Objects (%): 12%
  Population Membrane Permeable-Phenotype (%): 2%
  Population Mitochondria Different-Phenotype (%): 81%
  Population Mitotic Cells (%): 32%
  Population Normal (%): 87%
  Population Pyknosed Nuclei (%): 35%
  Population Tubulin-Different-Phenotype (%): 16%
  Total Cell Count: 169
[8]
  Population Apoptotic (%): 66%
  Population Fragmented Nuclei (%): 8%
  Population Healthy Nuclei (%): 62%
  Population Hoechst High Intensity Objects (%): 6%
  Population Membrane Permeable-Phenotype (%): 64%
  Population Mitochondria Different-Phenotype (%): 100%
  Population Mitotic Cells (%): 33%
  Population Normal (%): 93%
  Population Pyknosed Nuclei (%): 29%
  Population Tubulin-Different-Phenotype (%): 100%
  Total Cell Count: 58
[9]
  Population Apoptotic (%): 42%
  Population Fragmented Nuclei (%): 31%
  Population Healthy Nuclei (%): 50%
  Population Hoechst High Intensity Objects (%): 11%
  Population Membrane Permeable-Phenotype (%): 15%
  Population Mitochondria Different-Phenotype (%): 11%
  Population Mitotic Cells (%): 57%
  Population Normal (%): 88%
  Population Pyknosed Nuclei (%): 18%
  Population Tubulin-Different-Phenotype (%): 43%
  Total Cell Count: 119
[10]
  Population Apoptotic (%): 33%
  Population Fragmented Nuclei (%): 18%
  Population Healthy Nuclei (%): 73%
  Population Hoechst High Intensity Objects (%): 12%
  Population Membrane Permeable-Phenotype (%): 8%
  Population Mitochondria Different-Phenotype (%): 5%
  Population Mitotic Cells (%): 66%
  Population Normal (%): 87%
  Population Pyknosed Nuclei (%): 7%
  Population Tubulin-Different-Phenotype (%): 37%
  Total Cell Count: 90
[11]
  Population Apoptotic (%): 80%
  Population Fragmented Nuclei (%): 33%
  Population Healthy Nuclei (%): 42%
  Population Hoechst High Intensity Objects (%): 14%
  Population Membrane Permeable-Phenotype (%): 1%
  Population Mitochondria Different-Phenotype (%): 70%
  Population Mitotic Cells (%): 20%
  Population Normal (%): 85%
  Population Pyknosed Nuclei (%): 24%
  Population Tubulin-Different-Phenotype (%): 6%
  Total Cell Count: 167
[12]
  Population Apoptotic (%): 81%
  Population Fragmented Nuclei (%): 34%
  Population Healthy Nuclei (%): 56%
  Population Hoechst High Intensity Objects (%): 12%
  Population Membrane Permeable-Phenotype (%): 0%
  Population Mitochondria Different-Phenotype (%): 90%
  Population Mitotic Cells (%): 18%
  Population Normal (%): 87%
  Population Pyknosed Nuclei (%): 9%
  Population Tubulin-Different-Phenotype (%): 3%
  Total Cell Count: 133

## Cc1cc(NC(=O)c2cccc(S(F)(F)(F)(F)F)c2)cc(-n2ccn3nc(-c4cccnc4)cc23)c1 [BAY-309]
[3]
  Population Apoptotic (%): 72% and 60%
  Population Fragmented Nuclei (%): 29% and 25%
  Population Healthy Nuclei (%): 45% and 52%
  Population Hoechst High Intensity Objects (%): 11% and 13%
  Population Mitochondria Different-Phenotype (%): 16% and 14%
  Population Mitotic Cells (%): 27% and 39%
  Population Normal (%): 88% and 86%
  Population Pyknosed Nuclei (%): 25% and 22%
  Total Cell Count: 260 and 213
[4]
  Population Apoptotic (%): 54% and 62%
  Population Fragmented Nuclei (%): 66% and 44%
  Population Healthy Nuclei (%): 20% and 40%
  Population Hoechst High Intensity Objects (%): 29% and 31%
  Population Membrane Permeable-Phenotype (%): 16% and 20%
  Population Mitochondria Different-Phenotype (%): 33% and 35%
  Population Mitotic Cells (%): 45% and 37%
  Population Normal (%): 70% and 68%
  Population Pyknosed Nuclei (%): 12% and 16%
  Population Tubulin-Different-Phenotype (%): 50% and 80%
  Total Cell Count: 122 and 73
[7]
  Population Apoptotic (%): 80% and 62%
  Population Fragmented Nuclei (%): 24% and 21%
  Population Healthy Nuclei (%): 47% and 56%
  Population Hoechst High Intensity Objects (%): 16% and 15%
  Population Mitotic Cells (%): 19% and 37%
  Population Normal (%): 83% and 84%
  Population Pyknosed Nuclei (%): 28% and 21%
  Population Tubulin-Different-Phenotype (%): 83% and 28%
  Total Cell Count: 241 and 216
[8]
  Population Apoptotic (%): 60% and 90%
  Population Fragmented Nuclei (%): 66% and 57%
  Population Healthy Nuclei (%): 20% and 26%
  Population Hoechst High Intensity Objects (%): 36% and 25%
  Population Membrane Permeable-Phenotype (%): 11% and 0%
  Population Mitochondria Different-Phenotype (%): 29% and 22%
  Population Normal (%): 63% and 75%
  Population Pyknosed Nuclei (%): 12% and 15%
  Population Tubulin-Different-Phenotype (%): 41%
  Total Cell Count: 128 and 92
